Laboratory results taken from ChEMBL document CHEMBL1649328, “Assessment of pandemic and seasonal influenza A (H1N1) virus susceptibility to neuraminidase inhibitors in three enzyme activity inhibition assays” (Antimicrob Agents Chemother, 2010).

Columns and labels:
Influenza A virus [1] = assay: Antiviral activity against influenza A (A/Washington/29/2009 (H1N1)) virus harboring neuraminidase H275Y mutant after 16 to 18 hrs by fetuin substrate based colorimetric assay; type: functional, organism-based
Summary of the method: (§1)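 Colorimetric NA inhibition with fetuin substrate. Virus was diluted in NA-Star buffer (26 mM MES, 4 mM CaCl2, pH 6.0) to give OD549 of 0.4–0.8 after 18 h. It was preincubated with ten half-log inhibitor dilutions (0.03–1,000 nM final) for 1 h at 37°C, then with fetuin (5.5 mg/ml final) for 16–18 h at 37°C. Released sialic acid was read at 549 nm after periodate/TBA reaction and butanol extraction. IC50 came from a Vmax·[1−x/(K+x)] fit, mean of ≥2 experiments.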

Influenza A virus [2] = assay: Ratio of IC50 for influenza A (A/North Carolina/02/2009 (H1N1)) virus harboring neuraminidase H275Y mutant to IC50 for influenza A (A/Washington/10/2008 (H1N1)) virus expressing wild type enzyme expressing wild type enzyme by NA-star substrate based chemiluminescent assay; type: functional
Influenza A virus [3] = assay: Ratio of IC50 for influenza A (A/Singapore/57/2009 (H1N1)) virus harboring neuraminidase H275Y mutant to IC50 for influenza A (A/Washington/29/2009 (H1N1)) virus expressing wild type enzyme by fetuin substrate based colorimetric assay; type: functional
Summary of the method: (§2)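 Colorimetric NA inhibition using a virus dilution that gave 0.4–0.8 OD549. Virus preincubated 1 h at 37°C with half-log inhibitor dilutions (0.03–1,000 nM final) in MES/CaCl2 pH 6.0 buffer. Fetuin (5.5 mg/ml final) then added for 18 h at 37°C. Released sialic acid detected by periodate oxidation and thiobarbituric acid, butanol extraction, read at 549 nm. IC50 curve-fitted, ≥2 experiments. Ratio is variant IC50 over wild-type reference IC50.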

Influenza A virus [4] = assay: Antiviral activity against influenza A (A/North Carolina/01/2009 (H1N1)) virus harboring neuraminidase H275Y mutant after 30 mins by NA-star substrate based chemiluminescent assay; type: functional, organism-based
Summary of the method: (§3)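 Titrated virus in NA-Star buffer (26 mM MES, 4 mM CaCl2, pH 6.0) was preincubated with ten half-log inhibitor dilutions (0.03–1,000 nM final) for 30 min at 37°C, then with substrate for 30 min at room temperature. Accelerator solution was added and luminescence read for 0.1 s. IC50 came from a Vmax·[1−x/(K+x)] fit, mean of ≥3 experiments.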

Influenza A virus [5] = assay: Ratio of IC50 for influenza A (A/Singapore/57/2009 (H1N1)) virus harboring neuraminidase H275Y mutant to IC50 for influenza A (A/Washington/29/2009 (H1N1)) virus expressing wild type enzyme by MUNANA substrate based fluorometric assay; type: functional
Summary of the method: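 Fluorometric NA inhibition in MES/CaCl2 buffer, pH 6.0. Virus preincubated 30 min at 37°C with ten half-log inhibitor dilutions (0.03–1,000 nM final), then MUNANA (100 μM final) added for 30 min at 37°C. Stopped with 0.1 M glycine in 25% ethanol, pH 10.7. Read at ex 365/em 450 nm. IC50 curve-fitted, mean of ≥3 experiments. Ratio is variant IC50 over wild-type reference IC50.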

Influenza A virus [6] = assay: Ratio of IC50 for influenza A (A/Hong Kong/2369/2009 (H1N1)) virus harboring neuraminidase H275Y mutant to IC50 for influenza A (A/Washington/29/2009 (H1N1)) virus expressing wild type enzyme by fetuin substrate based colorimetric assay; type: functional
Influenza A virus [7] = assay: Ratio of IC50 for influenza A (A/Montana/02/2009 (H1N1)) virus harboring neuraminidase H275Y mutant to IC50 for influenza A (A/Washington/29/2009 (H1N1)) virus expressing wild type enzyme by fetuin substrate based colorimetric assay; type: functional
Influenza A virus [8] = assay: Ratio of IC50 for influenza A (A/Osaka/180/2009 (H1N1)) virus harboring neuraminidase H275Y mutant to IC50 for influenza A (A/Washington/29/2009 (H1N1)) virus expressing wild type enzyme by fetuin substrate based colorimetric assay; type: functional; summary of the method: as §2
Influenza A virus [9] = assay: Antiviral activity against influenza A (A/Osaka/180/2009 (H1N1)) virus harboring neuraminidase H275Y mutant after 30 mins by NA-star substrate based chemiluminescent assay; type: functional, organism-based; summary of the method: as §3
Influenza A virus [10] = assay: Ratio of IC50 for influenza A (A/New York/18/2009 (H1N1)) virus harboring neuraminidase H275Y mutant to IC50 for influenza A (A/Washington/10/2008 (H1N1)) virus expressing wild type enzyme by NA-star substrate based chemiluminescent assay; type: functional
Influenza A virus [11] = assay: Antiviral activity against influenza A (A/Washington/29/2009 (H1N1)) virus harboring neuraminidase H275Y mutant after 30 mins by NA-star substrate based chemiluminescent assay; type: functional, organism-based; summary of the method: as §3
Influenza A virus [12] = assay: Ratio of IC50 for influenza A (A/Singapore/91/2009 (H1N1)) virus harboring neuraminidase H275Y mutant to IC50 for influenza A (A/Washington/29/2009 (H1N1)) virus expressing wild type enzyme by fetuin substrate based colorimetric assay; type: functional; summary of the method: as §2
Influenza A virus [13] = assay: Antiviral activity against influenza A (A/Washington/29/2009 (H1N1)) virus harboring neuraminidase H275Y mutant after 30 mins by MUNANA substrate based fluorometric assay; type: functional, organism-based
Summary of the method: (§4)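 Fluorometric NA inhibition with MUNANA (100 μM final). Titrated virus in NA-Star buffer (26 mM MES, 4 mM CaCl2, pH 6.0) was preincubated with ten half-log inhibitor dilutions (0.03–1,000 nM final) for 30 min at 37°C, then with substrate for 30 min at 37°C. The reaction was stopped with 0.1 M glycine in 25% ethanol, pH 10.7, and 4-methylumbelliferone was read at ex 365/em 450 nm. IC50 came from a Vmax·[1−x/(K+x)] fit, mean of ≥3 experiments.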

Influenza A virus [14] = assay: Ratio of IC50 for influenza A (A/Hong Kong/2369/2009 (H1N1)) virus harboring neuraminidase H275Y mutant to IC50 for influenza A (A/Washington/29/2009 (H1N1)) virus expressing wild type enzyme by MUNANA substrate based fluorometric assay; type: functional
Influenza A virus [15] = assay: Antiviral activity against influenza A (A/North Carolina/01/2009 (H1N1)) virus harboring neuraminidase H275Y mutant after 30 mins by MUNANA substrate based fluorometric assay; type: functional, organism-based; summary of the method: as §4
Influenza A virus [16] = assay: Ratio of IC50 for influenza A (A/Singapore/57/2009 (H1N1)) virus harboring neuraminidase H275Y mutant to IC50 for influenza A (A/Washington/29/2009 (H1N1)) virus expressing wild type enzyme by NA-star substrate based chemiluminescent assay; type: functional
Summary of the method: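 Chemiluminescent NA inhibition in MES 26 mM/CaCl2 4 mM buffer, pH 6.0. […] Luminescence read for 0.1 s. IC50 from the fit y = Vmax·{1 − [x/(K + x)]}, mean of ≥3 experiments. Ratio is the H275Y variant IC50 over the pandemic wild-type reference IC50.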

Influenza A virus [17] = assay: Ratio of IC50 for influenza A (A/North Carolina/02/2009 (H1N1)) virus harboring neuraminidase H275Y mutant to IC50 for influenza A (A/Washington/10/2008 (H1N1)) virus expressing wild type enzyme by MUNANA substrate based fluorometric assay; type: functional
Influenza A virus [18] = assay: Antiviral activity against influenza A (A/Hong Kong/2369/2009 (H1N1)) virus harboring neuraminidase H275Y mutant after 16 to 18 hrs by fetuin substrate based colorimetric assay; type: functional, organism-based; summary of the method: as §1

SMILES	IC50 (Influenza A virus [1])	Ratio IC50 (Influenza A virus [2])	Ratio IC50 (Influenza A virus [3])	IC50 (Influenza A virus [4])	Ratio IC50 (Influenza A virus [5])	Ratio IC50 (Influenza A virus [6])	Ratio IC50 (Influenza A virus [7])	Ratio IC50 (Influenza A virus [8])	IC50 (Influenza A virus [9])	Ratio IC50 (Influenza A virus [10])	IC50 (Influenza A virus [11])	Ratio IC50 (Influenza A virus [12])	IC50 (Influenza A virus [13])	Ratio IC50 (Influenza A virus [14])	IC50 (Influenza A virus [15])	Ratio IC50 (Influenza A virus [16])	Ratio IC50 (Influenza A virus [17])	IC50 (Influenza A virus [18])
C/C=C\[C@@H]1C[C@H](C(=O)O)N[C@H]1[C@@H](NC(C)=O)[C@](C)(CCC)OC	2.07 nM	1	1	0.84 nM	3	3	2	3	0.91 nM	1	1.62 nM	1	1.76 nM	3	1.93 nM	3	1	3.56 nM
CCC(CC)[C@H](NC(C)=O)[C@@H]1[C@H](O)[C@@H](C(=O)O)C[C@H]1NC(=N)N [PERAMIVIR ANHYDROUS]	163 nM	1	173	13.8 nM	609	330	111	398	13.1 nM	1	12.5 nM	1	150 nM	641	150 nM	84	1	162 nM
